Results collected from several papers.
Protocols differ between the studies behind these lines.
Target: Phosphatidylinositol 4-phosphate 3-kinase C2 domain-containing subunit beta (PIK3C2B, Homo sapiens, UniProt O00750)

CN1CCN(C(=O)c2ccc(NC(=O)Nc3ccc(N(C)c4ccnc(Nc5ccc(CS(C)(=O)=O)cc5)n4)cc3)cc2)CC1
remaining binding (binding; 1 µM): 100%

CCCCC(=O)Nc1ccc(-c2ccc3ncn(CCC)c(=O)c3c2)cn1
remaining binding (binding; competition with immobilised ligand; 0.5 µM): 100%

C[C@H]1CC[C@H](n2c3cnccc3c3cnc(Nc4ccc5c(n4)CCN(C(=O)CO)C5)nc32)CC1
remaining signal (cell-free assay; 1 µM): 100%

C1=C/COCc2cc(ccc2OCCN2CCCC2)Nc2nccc(n2)-c2cccc(c2)COC/1
remaining binding (binding; 0.1 µM): 87%

C=CC(=O)N1CCC([C@@H]2CCNc3c(C(N)=O)c(-c4ccc(Oc5ccccc5)cc4)nn32)CC1
inhibition (enzyme activity; inhibitor; 1 µM): 0%

C#Cc1cnc(Nc2ccnc(CO)c2)nc1Nc1ccccc1S(C)(=O)=NC#N (centres unmarked)
remaining signal (cell-free assay; 1 µM): 100%

CC#CC(=O)N1CCC[C@H]1c1nc(-c2ccc(C(=O)Nc3ccccn3)cc2)c2c(N)nccn12
inhibition (enzyme activity; inhibitor; 1 µM): 0%

N#Cc1ccc(NC(=O)Nc2ccccc2)cc1
remaining binding (cell-free assay; competition with immobilised ligand; 25 µM): 79%
